Activity calls are given as the source filed them. The calls are words filed in the database; no cut-off is given here.
Experiments:
[1] = target: T1, Gamma-aminobutyric acid receptor subunit rho-1 (Homo sapiens, UniProt P24046); assay: Agonist activity at human GABAA rho1 receptor expressed in HEK293 cells at up to 300 uM by patch clamp electrophysiology assay; type: cell-based
[2] = target: T2, GABA-A receptor; alpha-1/beta-2/gamma-2 (Homo sapiens) (UniProt P14867+P47870+P18507); assay: Agonist activity at human GABAA alpha1beta2gamma2S receptor expressed in HEK293 cells by patch clamp electrophysiology assay relative to GABA; type: cell-based
[3] = target: T1, Gamma-aminobutyric acid receptor subunit rho-1; assay: Agonist activity at human GABAA rho1 receptor expressed in TSA201 cells after 1 min by FLIPR assay; type: cell-based
How it was run: (§1)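 tsA201 cells transfected with 5 μg human ρ1 cDNA, then plated on poly-D-lysine plates for 16–24 h. Loaded with FLIPR membrane potential blue dye in Krebs buffer (pH 7.4), 30 min at 37 °C. Emission at 560 nm (excitation 530 nm) recorded before and up to 1 min after agonist addition. Curves fitted from ΔFU; duplicate, at least three times.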

[4] = target: T3, GABA-A receptor; alpha-1/beta-2/gamma-2 (Homo sapiens, UniProt P14867+P18507+P47870); assay: Agonist activity at human GABAA alpha1beta2gamma2S receptor expressed in TSA201 cells after 1 min by FLIPR assay; type: cell-based
T3 sequence (P14867 whole entry): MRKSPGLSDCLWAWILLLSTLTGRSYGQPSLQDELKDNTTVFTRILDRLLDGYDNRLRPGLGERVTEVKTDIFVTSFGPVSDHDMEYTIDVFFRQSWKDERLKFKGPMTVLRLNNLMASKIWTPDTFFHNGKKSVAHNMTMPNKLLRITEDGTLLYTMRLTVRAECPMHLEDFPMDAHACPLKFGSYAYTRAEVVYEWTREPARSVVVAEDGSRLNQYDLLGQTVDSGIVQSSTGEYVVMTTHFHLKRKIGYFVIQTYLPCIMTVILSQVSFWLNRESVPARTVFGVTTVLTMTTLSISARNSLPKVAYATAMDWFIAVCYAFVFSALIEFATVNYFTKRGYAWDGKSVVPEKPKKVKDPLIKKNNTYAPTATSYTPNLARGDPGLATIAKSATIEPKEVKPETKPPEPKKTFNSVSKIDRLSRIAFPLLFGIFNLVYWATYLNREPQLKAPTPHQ
T3 sequence (P47870 whole entry): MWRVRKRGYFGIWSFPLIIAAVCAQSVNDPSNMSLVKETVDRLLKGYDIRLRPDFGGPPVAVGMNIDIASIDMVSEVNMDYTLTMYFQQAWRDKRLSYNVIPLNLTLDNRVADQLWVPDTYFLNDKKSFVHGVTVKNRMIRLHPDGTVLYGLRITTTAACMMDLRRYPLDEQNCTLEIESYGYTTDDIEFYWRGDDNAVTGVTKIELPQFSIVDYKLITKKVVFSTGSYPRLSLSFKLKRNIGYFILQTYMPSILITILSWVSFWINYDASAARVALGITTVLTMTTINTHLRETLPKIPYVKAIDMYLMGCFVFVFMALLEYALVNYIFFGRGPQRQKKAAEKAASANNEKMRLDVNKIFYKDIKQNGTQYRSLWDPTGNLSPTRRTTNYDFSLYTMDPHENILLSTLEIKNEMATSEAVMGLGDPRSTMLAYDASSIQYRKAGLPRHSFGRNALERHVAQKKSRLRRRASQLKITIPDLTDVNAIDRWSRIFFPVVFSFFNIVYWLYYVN
T3 sequence (P18507 whole entry): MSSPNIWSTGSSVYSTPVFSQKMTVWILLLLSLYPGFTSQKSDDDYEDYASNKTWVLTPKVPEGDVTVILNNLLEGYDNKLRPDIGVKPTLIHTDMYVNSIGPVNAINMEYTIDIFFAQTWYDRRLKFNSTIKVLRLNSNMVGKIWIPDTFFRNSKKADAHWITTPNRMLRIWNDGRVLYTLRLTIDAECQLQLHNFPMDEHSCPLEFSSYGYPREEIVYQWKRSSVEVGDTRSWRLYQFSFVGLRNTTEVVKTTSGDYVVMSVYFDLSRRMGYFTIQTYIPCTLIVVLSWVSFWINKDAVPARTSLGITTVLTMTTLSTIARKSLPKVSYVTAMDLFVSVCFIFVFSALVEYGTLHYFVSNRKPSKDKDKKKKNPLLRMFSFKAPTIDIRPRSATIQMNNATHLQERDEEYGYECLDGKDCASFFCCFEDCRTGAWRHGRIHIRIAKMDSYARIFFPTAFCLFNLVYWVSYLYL
How it was run: (§2)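 tsA201 cells transfected with 1 μg α (1, 2, 3 or 5), 1 μg β2 and 3 μg γ2S cDNA (Polyfect). Cells replated onto poly-D-lysine plates and assayed 16–24 h later. Loaded with FMP blue dye in Krebs buffer pH 7.4 for 30 min at 37 °C.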

[5] = target: T3, GABA-A receptor; alpha-1/beta-2/gamma-2; assay: Agonist activity at human GABAA alpha1beta2gamma2S receptor expressed in HEK293 cells by patch clamp electrophysiology assay; type: cell-based
[6] = Displacement of [3H]muscimol from GABAA receptor in rat synaptic membrane after 60 mins by scintillation counting analysis; type: cell membranes
How it was run: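 Membranes from cortex and central hemispheres of male SPRD rat brains, washed repeatedly in 50 mM Tris-HCl pH 7.4. 70–80 μg protein per well incubated with [3H]muscimol. Separated by GF/C filtration with ice-cold buffer washes; bound radioactivity counted by scintillation. Nonspecific binding defined with 1.0 mM GABA.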

[7] = Agonist activity at human GABAA alpha5beta2gamma2S receptor expressed in TSA201 cells after 1 min by FLIPR assay; type: cell-based; conditions: tsA201, 1 min
[8] = target: T4, GABA A receptor alpha-2/beta-2/gamma-2 (Homo sapiens, UniProt P18507+P47869+P47870); assay: Agonist activity at human GABAA alpha2beta2gamma2S receptor expressed in TSA201 cells after 1 min by FLIPR assay; type: cell-based; how it was run: as §2
T4 sequence (P47870 whole entry): T3 sequence (P47870 whole entry)
T4 sequence (P18507 whole entry): T3 sequence (P18507 whole entry)
T4 sequence (P47869 whole entry): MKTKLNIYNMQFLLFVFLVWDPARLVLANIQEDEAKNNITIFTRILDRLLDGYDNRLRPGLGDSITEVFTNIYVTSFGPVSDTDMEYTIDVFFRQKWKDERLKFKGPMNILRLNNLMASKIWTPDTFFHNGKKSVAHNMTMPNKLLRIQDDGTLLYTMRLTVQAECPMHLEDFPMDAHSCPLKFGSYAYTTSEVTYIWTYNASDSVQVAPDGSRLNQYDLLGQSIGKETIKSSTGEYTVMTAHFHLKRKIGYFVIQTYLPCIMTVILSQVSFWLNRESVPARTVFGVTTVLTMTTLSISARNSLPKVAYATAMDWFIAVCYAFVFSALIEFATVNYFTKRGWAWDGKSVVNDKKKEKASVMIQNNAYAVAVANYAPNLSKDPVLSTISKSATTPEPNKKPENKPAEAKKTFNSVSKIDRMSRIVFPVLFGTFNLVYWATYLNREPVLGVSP

[9] = target: T5, GABA A receptor alpha-3/beta-2/gamma-2 (Homo sapiens, UniProt P18507+P34903+P47870); assay: Agonist activity at human GABAA alpha3beta2gamma2S receptor expressed in TSA201 cells after 1 min by FLIPR assay; type: cell-based; how it was run: as §2
T5 sequence (P47870 whole entry): T3 sequence (P47870 whole entry)
T5 sequence (P18507 whole entry): T3 sequence (P18507 whole entry)
T5 sequence (P34903 whole entry): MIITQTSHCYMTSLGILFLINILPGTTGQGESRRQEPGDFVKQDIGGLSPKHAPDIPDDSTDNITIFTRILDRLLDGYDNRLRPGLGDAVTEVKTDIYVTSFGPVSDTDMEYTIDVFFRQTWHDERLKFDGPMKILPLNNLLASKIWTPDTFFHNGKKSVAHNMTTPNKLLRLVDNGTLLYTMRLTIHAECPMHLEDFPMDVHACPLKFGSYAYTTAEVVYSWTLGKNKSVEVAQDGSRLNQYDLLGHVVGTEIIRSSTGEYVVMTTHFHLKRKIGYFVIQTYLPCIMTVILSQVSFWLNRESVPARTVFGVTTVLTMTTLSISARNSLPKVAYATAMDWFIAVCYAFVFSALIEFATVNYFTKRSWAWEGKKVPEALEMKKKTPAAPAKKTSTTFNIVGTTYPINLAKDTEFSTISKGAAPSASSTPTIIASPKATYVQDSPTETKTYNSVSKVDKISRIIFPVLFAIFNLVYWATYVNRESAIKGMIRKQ

[10] = target: T2, GABA-A receptor; alpha-1/beta-2/gamma-2 (Homo sapiens); assay: Agonist activity at human GABAA alpha1beta2gamma2S receptor expressed in TSA201 cells after 1 min by FLIPR assay relative to GABA; type: cell-based
How it was run: as §2, with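 “°C. Fluorescence (ex 530/em 560 nm) read before and up to 1 min after agonist addition. ΔFU concentration-response curves; duplicate, ≥3 experiments.” for “°C.”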

[11] = target: GABA A receptor alpha-3/beta-2/gamma-2 (Homo sapiens) (UniProt P47870+P18507+P34903); assay: Agonist activity at human GABAA alpha3beta2gamma2S receptor expressed in TSA201 cells after 1 min by FLIPR assay relative to GABA; type: cell-based
How it was run: as §2, with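 “°C. Fluorescence (ex 530/em 560 nm) read before and up to 1 min after agonist addition. ΔFU concentration-response curves; duplicate, ≥3 experiments.” for “°C.”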

[12] = target: GABA A receptor alpha-2/beta-2/gamma-2 (Homo sapiens) (UniProt P47870+P18507+P47869); assay: Agonist activity at human GABAA alpha2beta2gamma2S receptor expressed in TSA201 cells after 1 min by FLIPR assay relative to GABA; type: cell-based
How it was run: as §2, with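 “°C. Fluorescence (ex 530/em 560 nm) read before and up to 1 min after agonist addition. ΔFU concentration-response curves; duplicate, ≥3 experiments.” for “°C.”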

[13] = target: T1, Gamma-aminobutyric acid receptor subunit rho-1; assay: Agonist activity at human GABAA rho1 receptor expressed in HEK293 cells by patch clamp electrophysiology assay; type: cell-based
How it was run: (§3)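 Human ρ1 (pCDNA3) co-transfected with a GFP plasmid into HEK 293 cells. Whole-cell voltage clamp at −60 mV, 40–72 h after transfection, room temperature (20–22 °C). Extracellular solution pH 7.35; intrapipette solution with KCl 140 mM, EGTA 10 mM, MgATP 2 mM, pH 7.3.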

[14] = target: T1, Gamma-aminobutyric acid receptor subunit rho-1; assay: Agonist activity at human GABAA rho1 receptor expressed in TSA201 cells after 1 min by FLIPR assay relative to GABA; type: cell-based; how it was run: as §1
[15] = target: T1, Gamma-aminobutyric acid receptor subunit rho-1; assay: Agonist activity at human GABAA rho1 receptor expressed in HEK293 cells by patch clamp electrophysiology assay relative to GABA; type: cell-based; how it was run: as §3
TSA201 = assay: Agonist activity at human GABAA alpha5beta2gamma2S receptor expressed in TSA201 cells after 1 min by FLIPR assay relative to GABA; type: cell-based
How it was run: as §2, with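 “°C. Fluorescence (ex 530/em 560 nm) read before and up to 1 min after agonist addition. ΔFU concentration-response curves; duplicate, ≥3 experiments.” for “°C.”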

[16] = target: T2, GABA-A receptor; alpha-1/beta-2/gamma-2 (Homo sapiens); assay: Agonist activity at human GABAA alpha1beta2gamma2S receptor expressed in HEK293 cells at up to 300 uM by patch clamp electrophysiology assay; type: cell-based

T1 sequence (P24046 whole entry): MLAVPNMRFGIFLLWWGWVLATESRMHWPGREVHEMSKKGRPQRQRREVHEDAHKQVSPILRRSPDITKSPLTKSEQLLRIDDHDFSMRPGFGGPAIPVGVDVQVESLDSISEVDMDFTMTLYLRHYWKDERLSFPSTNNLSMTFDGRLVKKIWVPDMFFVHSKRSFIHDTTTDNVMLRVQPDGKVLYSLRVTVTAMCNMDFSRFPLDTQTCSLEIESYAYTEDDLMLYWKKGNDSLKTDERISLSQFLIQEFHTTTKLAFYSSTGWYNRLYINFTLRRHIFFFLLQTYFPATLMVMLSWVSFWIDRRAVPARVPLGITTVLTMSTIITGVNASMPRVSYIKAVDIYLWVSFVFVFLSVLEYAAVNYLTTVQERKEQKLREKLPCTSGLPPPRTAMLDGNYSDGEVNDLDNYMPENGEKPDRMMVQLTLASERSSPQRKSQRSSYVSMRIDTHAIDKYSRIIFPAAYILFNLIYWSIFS

Structure (SMILES): NCc1cnn(O)c1Cl
- Activity [1]: inactive
- Rmax [2]: > 72%
- EC50 [3]: > 500 µM
- EC50 [4]: 29 µM
- EC50 [5]: > 30 µM
- Ki [6]: 0.63 µM
- pKi [6]: 6.2

Structure (SMILES): Oc1noc2c1CCNC2 [GABOXADOL]
- EC50 [4]: 14 µM
- Ki [6]: 0.16 µM

Structure (SMILES): Cc1nn(O)c(C)c1CN
- Ki [6]: > 100 µM

Structure (SMILES): NCc1cc(O)no1 [MUSCIMOL]
- EC50 ([7]; read-out: EC50): 0.054 µM
- EC50 ([7]; read-out: pEC50 (converted)): 0.0537 µM
- EC50 [3]: 0.7 µM
- EC50 [4]: 0.54 µM
- EC50 [8]: 0.41 µM
- EC50 [9]: 0.21 µM
- Ki [6]: 0.007 µM

Structure (SMILES): NCc1cnn(O)c1Br
- Activity [1]: inactive
- Rmax [2]: > 23%
- EC50 [5]: > 100 µM
- Ki [6]: 2.8 µM
- pKi [6]: 5.56

Structure (SMILES): NCc1cnn(O)c1
- EC50 ([7]; read-out: EC50): 0.78 µM
- EC50 ([7]; read-out: pEC50 (converted)): 0.794 µM
- Rmax [10]: 77%
- Rmax [11]: 77%
- Rmax [12]: 77%
- EC50 [13]: 55 µM
- Rmax [14]: 77%
- Rmax [2]: 69%
- Rmax [15]: 70%
- EC50 [3]: 3.1 µM
- EC50 [4]: 13 µM
- Rmax (TSA201): 77%
- EC50 [8]: 4.5 µM
- EC50 [9]: 5.6 µM
- EC50 [5]: 19 µM
- Ki [6]: 0.22 µM
- pKi [6]: 6.68

Structure (SMILES): NCc1cn(O)nc1I
- EC50 [3]: > 500 µM
- EC50 [4]: > 500 µM
- Ki [6]: 32 µM
- pKi [6]: 4.5

Structure (SMILES): Cc1c(O)noc1CN
- Activity [1]: inactive
- Activity [16]: inactive
- Ki [6]: 54 µM
- pKi [6]: 4.28

Structure (SMILES): Cc1nn(O)cc1CN
- Ki [6]: 68 µM
- pKi [6]: 4.16

Structure (SMILES): On1ncc2c1CCNC2
- Ki [6]: > 100 µM
